ASAP1 inh: ASAP1 ArfGAP inhibition. AID 624377. 360,000 tested, 0.19% active. Q9ULH1. ASAP1-stimulated ARF1 GTP hydrolysis, GDP FP detection. inhibition, % at 16.5 µM; in the data active = inhibition above about 25%
PAFAH1B3 inh: PAFAH1B3 (human) inhibition | recombinant PAFAH1B3, FP-rhodamine probe, fluorescence polarization | Q15102 | AID 492972 | 340,000 tested, 0.28% active | inhibition, % at 3.39 µM;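 active = inhibition above the screen-wide average of all tested compounds plus 3 SD, cut at about 25% in these data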
ARFGAP1 inhibitor: rat ARFGAP1 inhibition | 360,000 tested, 0.26% active | inhibition, % at 16.5 µM | Arfgap1-stimulated ARF1 GTP hydrolysis, GDP FP detection | Q62848;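 active = inhibition above a per-plate limit, mean inhibition of low control wells plus 3 SD, cut at about 25% in these data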
Target sequence (Q62848 1-136 limits assumed): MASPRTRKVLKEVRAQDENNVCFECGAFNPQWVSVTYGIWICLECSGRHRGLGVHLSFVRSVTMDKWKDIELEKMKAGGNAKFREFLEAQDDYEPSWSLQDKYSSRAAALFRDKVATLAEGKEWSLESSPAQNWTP
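material = rat Arfgap1 catalytic domain, aa 1-136 | also added = human ARF1(Δ1-17)-GTP substrate | compound dosing = one concentration, 16.5 µM, DMSO 1.26% | times = GTP hydrolysis reaction 2 h at 25 °C | measured by = FP, GDP Alexa 633 tracer displaced from anti-GDP antibody, 620/688 nm | evaluation = percent inhibition of Arfgap1-stimulated GTP hydrolysis | replication = single well per compound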
PAFAH2 inh: PAFAH2 (human) inhibition; inhibition, % at 3.39 µM; AID 492956; 340,000 tested, 0.99% active; recombinant PAFAH2, FP-rhodamine activity probe, fluorescence polarization;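 active = inhibition above the mean over all tested compounds plus 3 SD, cut at about 30% in these data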;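 also: inhibitors block probe labeling of enzyme so polarization drops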
PAFAH1B2 inh: inhibitors of human PAFAH1B2 | P68402 | inhibition, % at 3.39 µM | 340,000 tested, 1.2% active | recombinant PAFAH1B2, FP-rhodamine activity probe, fluorescence polarization;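 active = inhibition above the mean of all tested compounds plus 3 SD, cut at about 24% in these data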
Target sequence (P68402 whole entry, looked up): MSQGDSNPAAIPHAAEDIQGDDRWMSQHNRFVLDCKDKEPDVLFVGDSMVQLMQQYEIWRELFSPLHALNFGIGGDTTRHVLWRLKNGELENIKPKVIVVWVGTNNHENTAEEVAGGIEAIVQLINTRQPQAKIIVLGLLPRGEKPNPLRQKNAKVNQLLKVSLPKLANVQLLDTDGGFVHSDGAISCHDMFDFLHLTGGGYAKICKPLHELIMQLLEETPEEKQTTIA
pPAFAH inh: pPAFAH (human) enzyme inhibition; Q13093; recombinant pPAFAH, FP-rhodamine probe fluorescence polarization; inhibition, % at 3.39 µM; 330,000 tested, 1.5% active; AID 463082;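 active = inhibition above the mean inhibition across the screen plus 3 SD, cut at about 25% in these data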;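 also: inhibitors block binding of the rhodamine activity-based probe so polarization drops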
PAFAH2 confirm: PAFAH2 (human) inhibition, confirmed; inhibition, % at 3.39 µM; AID 493030; recombinant PAFAH2, FP-rhodamine activity probe, fluorescence polarization; 2,300 tested, 65% active; shares compounds with PAFAH2 inh;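 active = mean inhibition over three repeats above a set limit taken from the earlier primary screen, cut at about 30% in these data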;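 also: inhibitor blocks binding of rhodamine activity probe so polarization falls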
Each line names hits and unclear results; the compound was inactive in the other large screens (follow-up assays come after a bar, where shown). Hits are enriched below; roughly 2.8% of the tested compounds scored in any of these assays.

O=c1oc(-c2cccs2)nc2sc3c(c12)CCC3	PAFAH2 inh 55.9 | PAFAH2 confirm 48.5
Cc1sc2nc(C(C)(C)C)oc(=O)c2c1C	PAFAH2 inh 35.8 (no result: ASAP1 inh, ARFGAP1 inhibitor) | PAFAH2 confirm 39.6
O=C(CCN1CCC2CCC(C2)C1)c1ccc(F)cc1 (centres undefined)	none (no result: pPAFAH inh)
Cc1cc(C)c(S(=O)(=O)c2ccccc2)c(OC(=O)c2c(Cl)cc(Cl)cc2Cl)n1	none
O=C(Cn1cncn1)N/N=C/c1cccnc1	none
O=C(COC(=O)c1cccc(S(=O)(=O)N2CCOCC2)c1)Nc1ccc2c(c1)OCO2	PAFAH2 inh 66 | PAFAH2 confirm 38
CCN(CC)c1ccc(C(=O)Nc2cccc(F)c2)cc1	PAFAH2 inh 37.6 | PAFAH2 confirm 42.4
O=c1c2ccccc2nc2n1CCC2	none
COc1ccc(/C=C/C(=O)c2cc(Br)ccc2O)cc1OC	none
NS(=O)(=O)c1ccc(NC(=O)CN(C(=O)C(F)(F)F)C2CCCC2)cc1	none (no result: PAFAH1B3 inh, PAFAH2 inh, PAFAH1B2 inh, pPAFAH inh)
O=C(COC(=O)c1ccc(F)c(S(=O)(=O)N2CCOCC2)c1)Nc1ccc2c(c1)OCO2	PAFAH2 inh 78.1 (no result: pPAFAH inh) | PAFAH2 confirm 65.3
CCOc1ccc([C@@H]2CC=C(C(=O)O)[C@H](c3ccc(F)cc3)N2S(=O)(=O)c2ccc(C)cc2)cc1	none
O=c1oc(-c2cccs2)nc2sc3c(c12)CCCC3	PAFAH2 inh 42.3 | PAFAH2 confirm 37.8
O=c1oc(/C=C/c2ccco2)nc2sc3c(c12)CCC3	PAFAH2 inh 55.1 | PAFAH2 confirm inactive
CN1C(=O)N(CC(=O)Nc2cccc(S(=O)(=O)N(C)c3ccccc3)c2)C(=O)C12CCCCC2	none (no result: pPAFAH inh)
Cc1ccc(-n2c(C)cc(=O)cc2C)c(C)c1	none
COc1ccccc1-c1ccc(/C=C2/C=C(C)OC2=O)o1	none
CC(C)NC(=O)COC(=O)c1cccc(NS(=O)(=O)/C=C/c2ccccc2)c1	PAFAH2 inh 37 | PAFAH2 confirm inactive
Cc1cc2cc(CNC(=O)CCC(=O)O)ccc2n1C	none
CCc1ccc[n+](-c2[nH]c(=O)sc2/C=N/N=C(\[O-])CCn2c3ccccc3c3ccccc32)c1	none
CCn1cc(C(=O)Nc2ccc(Oc3cccnc3)cc2)c2ccccc21	none (no result: PAFAH1B3 inh, PAFAH2 inh, PAFAH1B2 inh, pPAFAH inh)
COc1ccc(NC(=O)C(c2ccnc3ccccc23)n2c(=O)c(-c3ccccc3)nc3ccccc32)cc1 (centres undefined)	none (no result: PAFAH1B3 inh, PAFAH2 inh, PAFAH1B2 inh, pPAFAH inh)
CC1CC1C(=O)OCC(=O)Nc1cccc([N+](=O)[O-])c1 (centres undefined)	PAFAH2 inh 82.1 | PAFAH2 confirm 83.6
COc1cc(OC)c(N(C)S(=O)(=O)c2cccc(C(=O)OCC(=O)N(C)C3CCCCC3)c2)cc1Cl	PAFAH2 inh 40.0 (no result: pPAFAH inh) | PAFAH2 confirm inactive
O=C(COC(=O)C1CC1)Nc1c(Cl)cccc1C(F)(F)F	PAFAH2 inh 38 | PAFAH2 confirm inactive
Cc1ccc(C(=O)O/N=C/C2=C(Cl)c3ccccc3CC2)cc1	PAFAH2 inh 38.2 | PAFAH2 confirm 70.1
CCCCN1CC(N2CCCCC2)CS1(=O)=O (centres undefined)	none (no result: PAFAH1B3 inh, PAFAH2 inh, PAFAH1B2 inh, pPAFAH inh)
N/C(=N\OC(=O)c1ccc2c(c1)OCO2)c1cccc(Br)c1	PAFAH2 inh 54.7 | PAFAH2 confirm 49.2
O=C(COC(=O)/C=C/c1cccc(Br)c1)NC1CC1	PAFAH2 inh 32 | PAFAH2 confirm inactive
O=Cc1cccc(OCc2cccc3ccccc23)c1	none
CC1(C(=O)NC2CCCCCC2)CCN1C(=O)C1(c2ccccc2)CC1 (centres undefined)	none (no result: PAFAH1B3 inh, PAFAH2 inh, PAFAH1B2 inh, pPAFAH inh)
O=C(COC(=O)c1cccnc1Cl)Nc1ccc2c(c1)OCO2	PAFAH2 inh 75.0 | PAFAH2 confirm 60.1
CNc1ncnc(Sc2nc(N)nc3nc[nH]c23)c1[N+](=O)[O-]	none (no result: pPAFAH inh)
Cc1ccc(C)c(Sc2ccc(NC(=O)CCN3C(=O)NC4(CCCC4)C3=O)cc2)c1	PAFAH2 inh 49.5 | PAFAH2 confirm 53.9
Cc1c(Cl)cnc(NC(=O)COC(=O)C2CC2)c1Cl	PAFAH2 inh 44 | PAFAH2 confirm inactive
Cc1cccc(C(=O)O/N=C(\N)CS(=O)(=O)c2ccccc2)c1	PAFAH2 inh 44 | PAFAH2 confirm 36
CS(=O)(=O)c1cccc(S(=O)(=O)N2CCCCCC2)c1	PAFAH2 inh 145 | PAFAH2 confirm inactive
N#C/C(=C/c1cc(Cl)c(O)c(Cl)c1)C(=O)N1CCCCC1	none
